# Data as given in ChEMBL document CHEMBL1130325, “Novel non-nucleoside inhibitors of human immunodeficiency virus type 1 reverse transcriptase. 6. 2-Indol-3-yl- and 2-azaindol-3-yl-dipyridodiazepinones” (J Med Chem, 1997).
# How the values were obtained:
# [1] = molecular target: Human immunodeficiency virus type 1 reverse transcriptase (Human immunodeficiency virus 1) (UniProt Q72547); experiment: Inhibition against HIV-1 wild type reverse transcriptase […]
# [2] = test system: Human immunodeficiency virus type 1 reverse transcriptase (Human immunodeficiency virus 1), Q72547 [Y181C]; experiment: Inhibition against HIV-1 mutant Y181C reverse transcriptase at 1 mM
# [3] = molecular target: Human immunodeficiency virus type 1 reverse transcriptase (Human immunodeficiency virus 1, UniProt Q72547, Y181C); experiment: Inhibitory concentration against HIV-1 mutant Y181C reverse transcriptase
# In short: (§1)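 HIV-1 RT is at 0.63 nM in 50 mM Tris pH 7.8 with 4 mM DTT, 60 mM NaCl, 2 mM MgCl2, 0.02% Chaps, 4.8 μg/mL poly(rC)/oligo(dG) and 0.45 μM [3H]dGTP. Incubation is 30 min at room temperature in triplicate wells; [3H] incorporation is read after acid precipitation, minus EDTA background.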
# [4] = test system: Human immunodeficiency virus type 1 reverse transcriptase (Human immunodeficiency virus 1), Q72547 [[…]]; experiment: Inhibition against HIV-1 mutant Y188L reverse transcriptase at 1 mM
# [5] = molecular target: Human immunodeficiency virus type 1 reverse transcriptase (Human immunodeficiency virus 1, UniProt Q72547); experiment: Inhibitory concentration against HIV-1 wild type reverse transcriptase; in short: as §1
# [6] = molecular target: Human immunodeficiency virus type 1 reverse transcriptase (Human immunodeficiency virus 1, UniProt Q72547, Y188L); experiment: Inhibitory concentration against HIV-1 mutant Y188L reverse transcriptase; in short: as §1
# [7] = molecular target: Human immunodeficiency virus type 1 reverse transcriptase (Human immunodeficiency virus 1, UniProt Q72547, V106A); experiment: Inhibition against HIV-1 mutant V106A reverse transcriptase […]
# [8] = molecular target: Human immunodeficiency virus type 1 reverse transcriptase (Human immunodeficiency virus 1, UniProt Q72547, P236L); experiment: Inhibition against HIV-1 mutant P236L reverse transcriptase […]
# [9] = molecular target: Human immunodeficiency virus type 1 reverse transcriptase (Human immunodeficiency virus 1, UniProt Q72547, G190A); experiment: Inhibition against HIV-1 mutant G190A reverse transcriptase […]
# [10] = molecular target: Human immunodeficiency virus type 1 reverse transcriptase (Human immunodeficiency virus 1, UniProt Q72547, K103N); experiment: Inhibition against HIV-1 mutant K103N reverse transcriptase […]
smiles,measurement,setting,value
CCN1c2ncccc2C(=O)N(C)c2ccc(-c3c[nH]c4ccncc34)nc21,inhibition,[1],87%
same,inhibition,[2],66%
same,IC50,[3],222 nM
same,inhibition,[4],3%
same,IC50,[5],130 nM
CCN1c2ncccc2C(=O)N(C)c2ccc(-c3c[nH]c4ncccc34)nc21,inhibition,[1],76%
same,inhibition,[2],70%
same,IC50,[3],200 nM
same,inhibition,[4],39%
same,IC50,[5],210 nM
same,IC50,[6],1300 nM
CCN1c2ncccc2C(=O)N(C)c2ccc(-c3c[nH]c4cnccc34)nc21,IC50,[7],228 nM
same,inhibition,[1],94%
same,inhibition,[2],81%
same,IC50,[3],98 nM
same,inhibition,[4],64%
same,IC50,[8],< 1 nM
same,IC50,[5],44 nM
same,IC50,[9],19 nM
same,IC50,[10],32 nM
same,IC50,[6],384 nM
CCN1c2ncccc2C(=O)N(C)c2ccc(-c3c[nH]c4ccc(OC)cc34)nc21,IC50,[7],3090 nM
same,inhibition,[1],61%
same,inhibition,[2],45%
same,IC50,[3],230 nM
same,inhibition,[4],58%
same,IC50,[8],404 nM
same,IC50,[5],200 nM
same,IC50,[9],600 nM
same,IC50,[10],935 nM
same,IC50,[6],730 nM
CCN1c2ncccc2C(=O)N(C)c2ccc(-c3c[nH]c4cccnc34)nc21,inhibition,[1],21%
same,inhibition,[2],18%
same,inhibition,[4],37%
CCN1c2ncccc2C(=O)N(C)c2ccc(-c3c[nH]c4ccccc34)nc21,IC50,[7],49 nM
same,inhibition,[1],96%
same,inhibition,[2],93%
same,IC50,[3],28 nM
same,inhibition,[4],72%
same,IC50,[8],79 nM
same,IC50,[5],28 nM
same,IC50,[9],12 nM
same,IC50,[10],97 nM
same,IC50,[6],90 nM
CCN1c2ncccc2C(=O)N(C)c2ccc(-c3c[nH]c4ccc(F)cc34)nc21,inhibition,[1],63%
same,inhibition,[2],59%
same,IC50,[3],555 nM
same,inhibition,[4],17%
same,IC50,[5],706 nM
CCN1c2ncccc2C(=O)N(C)c2ccc(-c3cc[nH]c3)nc21,IC50,[7],1000 nM
same,inhibition,[1],95%
same,inhibition,[2],91%
same,IC50,[3],50 nM
same,inhibition,[4],78%
same,IC50,[5],33 nM
same,IC50,[9],320 nM
same,IC50,[6],100 nM
